ChEMBL document CHEMBL1128362, “Structure-activity relationships of 9-alkyladenine and ribose-modified adenosine derivatives at rat A3 adenosine receptors” (J Med Chem, 1995)
“And” between values parts separate entries of the source, which are not always exact repeats. Equal entries are not always repeated. The source made the active and inactive calls. The calls are words filed in the database; no cut-off is given here.

Columns and labels:
[1] = molecular target: T1, Adenosine receptor A3 (Rattus norvegicus) (UniProt P28647); experiment: Ability to inhibit the adenylyl cyclase in CHO cells stably transfected with rat Adenosine A3 receptor at the concentration of 100 uM; format: cell-based
T1 sequence (whole entry): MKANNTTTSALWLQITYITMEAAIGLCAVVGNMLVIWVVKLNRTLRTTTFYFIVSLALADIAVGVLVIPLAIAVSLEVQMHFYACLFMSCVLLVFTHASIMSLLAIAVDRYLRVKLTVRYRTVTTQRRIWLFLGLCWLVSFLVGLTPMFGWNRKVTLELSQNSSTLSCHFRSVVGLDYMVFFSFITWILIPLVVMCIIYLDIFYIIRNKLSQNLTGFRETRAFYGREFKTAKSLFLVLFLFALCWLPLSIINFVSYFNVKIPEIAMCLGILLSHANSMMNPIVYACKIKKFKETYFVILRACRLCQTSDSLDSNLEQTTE
Summary of the method: (§1)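 Adenylyl cyclase activity measured in membranes of CHO cells stably transfected with rat brain A3 receptor, following an earlier published method. […] Untransfected CHO cell membranes served as the control.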

[2] = molecular target: Adenosine receptor A2a (Rattus norvegicus, UniProt P30543); experiment: Binding affinity against adenosine A2A receptor from rat brain.
[3] = molecular target: T2, Adenosine receptor A3 (Rattus norvegicus, UniProt P28647); experiment: Binding affinity against adenosine A3 receptor (rat) stably expressed in CHO cell membranes.
T2 sequence (P28647 whole entry): T1 sequence (whole entry)
Summary of the method: (§2)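 Rat brain A3 receptor was stably expressed in CHO cell membranes and labelled with [125I]AB-MECA at 0.3 nM final, in 50 mM Tris/10 mM MgCl2/1 mM EDTA, pH 8.26. Inhibitors were in DMSO, at no more than 2% final. Incubation was 1 h at 37 °C in duplicate, ended by filtration. Nonspecific binding was defined by 200 µM NECA.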

[4] = molecular target: Adenosine receptors; A1 & A3 (Rattus norvegicus) (UniProt P25099+P28647); experiment: Ratio of the binding affinities against rat brain A1 and A3 receptors, KiA1/KiA3.
[5] = molecular target: Adenosine receptor A2a and A3 (Rattus norvegicus) (UniProt P30543+P28647); experiment: Ratio of the binding affinities against rat brain A2a and A3 receptors, KiA2a/KiA3.
[6] = molecular target: T3, Adenosine receptor A1 (Rattus norvegicus, UniProt P25099); experiment: Binding affinity against adenosine A1 receptor from rat brain.
T3 sequence (P25099 whole entry): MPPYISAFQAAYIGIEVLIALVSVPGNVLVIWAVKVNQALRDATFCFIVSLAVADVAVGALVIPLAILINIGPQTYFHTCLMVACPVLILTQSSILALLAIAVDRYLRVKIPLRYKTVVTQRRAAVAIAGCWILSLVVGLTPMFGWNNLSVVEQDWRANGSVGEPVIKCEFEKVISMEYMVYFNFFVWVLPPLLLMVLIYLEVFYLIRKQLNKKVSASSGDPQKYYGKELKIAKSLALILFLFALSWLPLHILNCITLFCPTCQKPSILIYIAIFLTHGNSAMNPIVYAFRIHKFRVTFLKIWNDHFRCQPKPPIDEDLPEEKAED

[7] = molecular target: T1, Adenosine receptor A3 (Rattus norvegicus); experiment: Ratio of the concentration (100 uM) effecting adenylyl cyclase and binding affinity against rat brain A3 receptors.
Summary of the method: (§3)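 This ratio is the adenylyl cyclase test concentration (20, 40 or 100 µM) divided by the A3 Ki. The Ki came from [125I]AB-MECA displacement in membranes of CHO cells expressing rat A3 receptor.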

[8] = molecular target: T1, Adenosine receptor A3 (Rattus norvegicus); experiment: Ability to inhibit the adenylyl cyclase in CHO cells stably transfected with rat Adenosine A3 receptor at the concentration of 40(uM); format: cell-based; summary of the method: as §1
[9] = molecular target: T1, Adenosine receptor A3 (Rattus norvegicus); experiment: Ratio of the concentration (40 uM) effecting adenylyl cyclase and binding affinity against rat brain A3 receptors.; summary of the method: as §3
[10] = molecular target: T1, Adenosine receptor A3 (Rattus norvegicus); experiment: Agonist elicited inhibition of adenylyl cyclase via rat Adenosine A3 receptor in transfected CHO cells and effect on IB-MECA was determined from dose response curves at the concentration of 40(uM); format: functional, cell-based
Summary of the method: (§4)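 CHO cell membranes stably transfected with rat A3 receptor were used to test for antagonism. Adenylyl cyclase inhibition was elicited by the A3 agonist IB-MECA across a dose-response curve, and test agent at 40 or 100 µM was checked for reversal of the agonist-induced inhibition. The cyclase measurement followed a previously described method.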

[11] = molecular target: Adenosine receptor A2a (Rattus norvegicus) (UniProt P30543); experiment: Binding affinity against Adenosine A2A receptor from rat brain; set-up: concentration or dose not given beside the values; conditions: concentration not given here
Summary of the method: (§5)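 Rat A1 receptors came from cerebral cortical membranes with [3H]R-PIA, and rat A2a receptors came from striatal membranes with [3H]CGS 21680. Membranes were pretreated with adenosine deaminase (2 U/mL) for 30 min at 37 °C. Nonspecific binding was defined by 2-chloroadenosine at 10 µM (A1) and 200 µM (A2a).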

[12] = molecular target: T1, Adenosine receptor A3 (Rattus norvegicus); conditions: CHO
[13] = molecular target: T1, Adenosine receptor A3 (Rattus norvegicus); conditions: CHO; remark: listed apart in the source
[14] = molecular target: T1, Adenosine receptor A3 (Rattus norvegicus); experiment: Inhibition of Adenosine A3 receptor from rat brain; conditions: concentration not given here; summary of the method: as §2
[15] = molecular target: T1, Adenosine receptor A3 (Rattus norvegicus); experiment: Ability to inhibit the adenylyl cyclase in CHO cells stably transfected with rat Adenosine A3 receptor at the concentration of 20(uM); format: cell-based; summary of the method: as §1
[16] = molecular target: T1, Adenosine receptor A3 (Rattus norvegicus); experiment: Ratio of the concentration (20 uM) effecting adenylyl cyclase and binding affinity against rat brain A3 receptors; summary of the method: as §3
[17] = molecular target: T4, Adenosine receptor A1 (Rattus norvegicus) (UniProt P25099); experiment: Inhibition of Adenosine A1 receptor from rat brain.; conditions: concentration not given here; summary of the method: as §5
T4 sequence (whole entry): T3 sequence (P25099 whole entry)

[18] = molecular target: T1, Adenosine receptor A3 (Rattus norvegicus); conditions: CHO; remark: listed apart in the source
[19] = molecular target: T1, Adenosine receptor A3 (Rattus norvegicus); experiment: Ability to inhibit the adenylyl cyclase in CHO cells stably transfected with rat Adenosine A3 receptor at the dose of 40(uM); format: cell-based; summary of the method: as §1
[20] = molecular target: T1, Adenosine receptor A3 (Rattus norvegicus); experiment: Ratio of the concentration (40 uM) effecting adenylyl cyclase and binding affinity against rat brain Adenosine A3 receptor; summary of the method: as §3
[21] = molecular target: T1, Adenosine receptor A3 (Rattus norvegicus); experiment: Agonist elicited inhibition of adenylyl cyclase via rat Adenosine A3 receptor in transfected CHO cells and effect on IB-MECA was determined from dose response curves at the concentration of 100(uM); format: functional, cell-based; summary of the method: as §4

Adenosine receptor A2a and A3 (Rattus norvegicus), sequence (P30543 whole entry, looked up, one chain of several): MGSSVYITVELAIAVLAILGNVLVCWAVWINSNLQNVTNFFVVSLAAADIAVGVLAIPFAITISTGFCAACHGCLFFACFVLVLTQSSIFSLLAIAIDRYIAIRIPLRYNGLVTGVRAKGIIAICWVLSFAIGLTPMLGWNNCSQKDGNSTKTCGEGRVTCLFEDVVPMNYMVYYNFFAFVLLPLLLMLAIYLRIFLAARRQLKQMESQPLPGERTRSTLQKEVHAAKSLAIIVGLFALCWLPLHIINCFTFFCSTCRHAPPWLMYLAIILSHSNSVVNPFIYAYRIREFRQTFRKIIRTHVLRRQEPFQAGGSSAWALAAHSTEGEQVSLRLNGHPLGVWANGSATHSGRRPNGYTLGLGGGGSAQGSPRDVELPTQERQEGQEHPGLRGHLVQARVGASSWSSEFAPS
Adenosine receptor A2a, sequence (P30543 whole entry): as the sequence (P30543 whole entry, looked up, one chain of several) above
Adenosine receptor A2a (Rattus norvegicus), sequence (P30543 whole entry): as the sequence (P30543 whole entry, looked up, one chain of several) above

## CNC(=O)[C@@H]1C[C@@H](F)[C@H](n2cnc3c(NCc4cccc(I)c4)nc(Cl)nc32)O1
[1]
  inhibition: 11.2%
[2]
  Ki: 98 µM
[3]
  Ki: 17.8 µM
[4]
  Ratio: 0.08
[5]
  Ratio: 5.5
[6]
  Ki: 1.42 µM
[7]
  Ratio: 5.6

## CNC(=O)[C@@H]1CC[C@H](n2cnc3c(NCc4ccccc4)nc(Cl)nc32)O1
[8]
  inhibition: 7.5% and 10.8%
[9]
  Ratio: 1.3
[4]
  Ratio: 0.37
[5]
  Ratio: 7.1
[10]
  Effect: 0

## CNC(=O)[C@@H]1C[C@H](N)[C@H](n2cnc3c(NCc4cccc(I)c4)nc(Cl)nc32)O1
[11]
  inhibition: 2%

## OC[C@@H](O)Cn1cnc2c(NCc3cccc(I)c3)ncnc21
[4]
  Ratio: 0.55
[5]
  Ratio: 0.76

## Cn1cnc2c(NCc3cccc(I)c3)nc(Sc3ccncc3)nc21
[4]
  Ratio: 0.0051
[5]
  Ratio: 0.07

## CNC(=O)[C@H]1O[C@@H](n2cnc3c(NCc4cccc(I)c4)ncnc32)[C@H](O)[C@@H]1O
[1]
  inhibition: 44.4%
[12]
  Effect: inactive
[13]
  Effect: inactive

## COc1nc(NCc2cccc(I)c2)c2ncn(C)c2n1
[4]
  Ratio: 0.027
[5]
  Ratio: 0.068

## N#CCCCn1cnc2c(NCc3cccc(I)c3)ncnc21
[4]
  Ratio: 0.032
[5]
  Ratio: 0.1

## CCCCCC[C@@H]([C@@H](C)O)n1cnc2c(N)ncnc21
[8]
  inhibition: 5.9%
[14]
  inhibition: 57%
[11]
  inhibition: 60%
[10]
  Effect: 0

## Cn1cnc2c(NC3CCCC3)ncnc21
[2]
  Ki: 11 µM
[3]
  Ki: 1330 µM
[4]
  Ratio: 0.00041
[5]
  Ratio: 0.0083

## Cn1cnc2c(NCc3cccc(I)c3)nc(N)nc21
[4]
  Ratio: 0.14
[5]
  Ratio: 0.08

## CC(O)[C@@H]1O[C@@H](n2cnc3c(N)ncnc32)[C@H](O)[C@@H]1O (stereo partly drawn)
[8]
  inhibition: 0%
[2]
  Ki: 54.7 µM
[3]
  Ki: 6 µM
[4]
  Ratio: < 1
[5]
  Ratio: < 1
[6]
  Ki: 150 µM

## CN(C)c1nc(NCc2cccc(I)c2)c2ncn(C)c2n1
[4]
  Ratio: 0.099
[5]
  Ratio: 0.66

## CNC(=O)[C@H]1O[C@@H](n2cnc3c(NCc4cccc(I)c4)nc(Cl)nc32)[C@@H]2OC(=S)O[C@@H]21
[4]
  Ratio: 15
[5]
  Ratio: 71
[7]
  Ratio: 8200

## CC(C)[Si]1(C(C)C)OC[C@H]2O[C@@H](n3cnc4c(NCc5cccc(I)c5)nc(Cl)nc43)[C@H](O)[C@@H]2O[Si](C(C)C)(C(C)C)O1
[1]
  inhibition: 8.7%
[11]
  inhibition: 18%
[4]
  Ratio: 5.1
[5]
  Ratio: > 7
[7]
  Ratio: 7.6

## CNC(=O)[C@@H]1C[C@H](N=[N+]=[N-])[C@H](n2cnc3c(NCc4cccc(I)c4)nc(Cl)nc32)O1
[1]
  inhibition: 27.8%
[15]
  inhibition: 25.7% and 18%
[16]
  Ratio: 3.3
[4]
  Ratio: 0.067
[5]
  Ratio: 4.7
[7]
  Ratio: 17

## CNC(=O)[C@H]1C[C@@H](n2cnc3c(NCc4cccc(I)c4)ncnc32)[C@H](O)[C@@H]1O
[3]
  Ki: 19.5 µM
[11]
  inhibition: 28.5%
[4]
  Ratio: 1.8
[5]
  Ratio: > 1
[6]
  Ki: 35.9 µM

## Nc1nc(Cl)nc2c1ncn2[C@@H]1O[C@H](CO)[C@@H](O)[C@@H]1O
[8]
  inhibition: 16.1%
[3]
  Ki: 14 µM
[6]
  Ki: 24.2 µM

## O=C(O)Cn1cnc2c(NCc3cccc(I)c3)ncnc21
[11]
  inhibition: 9%
[17]
  inhibition: 17%

## CSc1nc(NCc2cccc(I)c2)c2ncn(C[C@H](O)CO)c2n1
[8]
  inhibition: 5.5% and 7.3%
[2]
  Ki: 78.9 µM
[3]
  Ki: 8.59 µM
[9]
  Ratio: 4.6
[4]
  Ratio: 0.16
[5]
  Ratio: 9.2
[6]
  Ki: 1.34 µM
[18]
  Effect: 0

## CS[C@H]1OC(n2cnc3c(N)ncnc32)[C@H](O)[C@@H]1O (stereo partly drawn)
[19]
  inhibition: 19.7%
[20]
  Ratio: 28

## CNC(=O)C1OC(n2cnc3c(NC(=O)c4cccc(I)c4)nc(Cl)nc32)C(OC(=O)c2ccccc2)C1OC(=O)c1ccccc1 (stereo not drawn)
[14]
  inhibition: 55%
[11]
  inhibition: 7%
[17]
  inhibition: 21%

## OCCn1cnc2c(NCc3cccc(I)c3)ncnc21
[4]
  Ratio: 0.37
[5]
  Ratio: 0.24

## Cn1cnc2c(NCc3cccc(I)c3)nc(Cl)nc21
[4]
  Ratio: 0.0088
[5]
  Ratio: 0.053

## CNc1nc(NCc2cccc(I)c2)c2ncn(C)c2n1
[4]
  Ratio: 0.67
[5]
  Ratio: 3.7

## Cn1cnc2c(NCc3cccc(I)c3)ncnc21
[4]
  Ratio: 0.12
[5]
  Ratio: 0.046

## CNC(=O)[C@@H]1C[C@@H](OS(C)(=O)=O)[C@H](n2cnc3c(NCc4cccc(I)c4)nc(Cl)nc32)O1
[4]
  Ratio: 0.18
[5]
  Ratio: 5.8

## CCn1cnc2c(NC3CCCC3)ncnc21
[14]
  inhibition: 30%
[4]
  Ratio: < 1
[5]
  Ratio: < 1

## Cn1cnc2c(NCc3cccc(I)c3)nc(NN)nc21
[4]
  Ratio: 0.05
[5]
  Ratio: 0.18

## CNC(=O)[C@@H]1C[C@@H](OC(C)=O)[C@H](n2cnc3c(NCc4cccc(I)c4)nc(Cl)nc32)O1
[15]
  inhibition: 12.7%
[16]
  Ratio: 320
[4]
  Ratio: 12
[5]
  Ratio: 250

## CNC(=O)[C@@H]1C[C@@H](O)[C@H](n2cnc3c(NCc4cccc(I)c4)nc(Cl)nc32)O1
[8]
  inhibition: 35.2%
[9]
  Ratio: 1200
[4]
  Ratio: 31
[5]
  Ratio: 140
[7]
  Ratio: 3000

## CSc1nc(NCc2cccc(I)c2)c2ncn(C)c2n1
[1]
  inhibition: 19.5%
[21]
  Effect: 0
[4]
  Ratio: 6.3
[5]
  Ratio: 5.5
[7]
  Ratio: 330
